The results in this text go back to BindingDB's records for doi:10.1021/jm060539t (Biogen Idec, 2006).

In assay [1] the target is T1, Adenosine receptor A1 (Rattus norvegicus, UniProt P25099).
T1 sequence (P25099 whole entry): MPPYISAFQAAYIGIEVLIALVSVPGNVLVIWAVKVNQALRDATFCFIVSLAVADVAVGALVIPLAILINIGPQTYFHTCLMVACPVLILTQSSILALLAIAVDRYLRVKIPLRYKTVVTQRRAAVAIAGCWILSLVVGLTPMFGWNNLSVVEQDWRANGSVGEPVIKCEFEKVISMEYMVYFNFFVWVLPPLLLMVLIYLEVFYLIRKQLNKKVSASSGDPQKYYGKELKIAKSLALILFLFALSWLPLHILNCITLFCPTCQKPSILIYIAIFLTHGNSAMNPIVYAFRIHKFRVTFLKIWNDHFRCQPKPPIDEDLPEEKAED
Put plainly: Displacement of [3H]DPCPX from adenosine A1 receptor in rat cerebral cortex. In short, it runs like this: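 Rat brain membranes (cerebral cortex for A1, striatum for A2A) homogenized in 10 mM EDTA/10 mM Na-HEPES pH 7.4 with protease inhibitors, washed, stored at -80 °C. 40-70 µg protein incubated in triplicate with radioligand plus seven competitor concentrations in HEPES/EDTA buffer with 2 units/mL adenosine deaminase, 2.5 h, 21 °C. A1: [3H]DPCPX 2 nM, nonspecific with 10 µM NECA; A2A: [3H]ZM241385 0.5-1.2 nM, nonspecific with 10 µM XAC. GF/C filtration; single-site fit, Cheng-Prusoff Ki.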

The target in assay [2] is T2, Adenosine receptor A1 (Homo sapiens, UniProt P30542).
T2 sequence (P30542 whole entry): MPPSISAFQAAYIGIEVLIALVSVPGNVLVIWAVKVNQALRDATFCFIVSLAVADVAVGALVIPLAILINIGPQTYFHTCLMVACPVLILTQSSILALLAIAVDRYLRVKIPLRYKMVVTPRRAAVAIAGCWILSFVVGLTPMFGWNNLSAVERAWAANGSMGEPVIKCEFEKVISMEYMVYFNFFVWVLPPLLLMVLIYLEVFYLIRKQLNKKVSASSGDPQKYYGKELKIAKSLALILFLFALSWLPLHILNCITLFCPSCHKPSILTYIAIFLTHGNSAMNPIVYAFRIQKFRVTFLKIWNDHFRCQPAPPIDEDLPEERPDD
Put plainly: Displacement of [125I]ABA from human adenosine A1 receptor.

Assay [3] deals with T3, Adenosine receptor A3 (Homo sapiens, UniProt P0DMS8).
T3 sequence (P0DMS8 whole entry): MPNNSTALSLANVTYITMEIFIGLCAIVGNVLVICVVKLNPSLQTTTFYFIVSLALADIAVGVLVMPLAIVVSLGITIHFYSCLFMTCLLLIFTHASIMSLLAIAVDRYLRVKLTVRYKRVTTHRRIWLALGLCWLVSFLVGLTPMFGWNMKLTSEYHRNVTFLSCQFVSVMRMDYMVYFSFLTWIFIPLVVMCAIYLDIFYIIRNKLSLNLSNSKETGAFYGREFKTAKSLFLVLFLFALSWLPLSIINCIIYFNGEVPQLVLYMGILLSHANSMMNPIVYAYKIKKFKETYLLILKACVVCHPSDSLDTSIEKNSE
Description: Displacement of [125I]ABA from human adenosine A3 receptor. (In a radioligand displacement assay an active substance lowers the binding of a labelled ligand.)

Usually Ki stands for the equilibrium dissociation constant of an inhibitor or competing ligand from its target. The low end stands for a stronger hold on the target, the high end for a looser hold on the target. In assay [1], `CCCn1c2nc(C34CCC(O)(CC3)CC4)nc-2c2n(c1=O)CC[C@@H](CC)N2` [(R)-9-ethyl-2-(4-hydroxybicyclo[2.2.2]octan-1-yl)-4-propyl-8,9-dihydropyrimido[1,2-g]purin-5(1H,4H,7H)-one] returned a Ki greater than 250 nM.
With `CCCn1c2nc(C34CCC(O)(CC3)CC4)nc-2c2n(c1=O)C[C@@H](C(C)C)N2` [(R)-2-(4-hydroxybicyclo[2.2.2]octan-1-yl)-8-isopropyl-4-propyl-7,8-dihydro-1H-imidazo[1,2-g]purin-5(4H)-one], the Ki in assay [2] is 35 nM; in assay [3], greater than 10000 nM.
For the compound `CCCn1c2nc(C34CCC(O)(CC3)CC4)nc-2c2n(c1=O)CC[C@@H](C)N2` [(R)-2-(4-hydroxybicyclo[2.2.2]octan-1-yl)-9-methyl-4-propyl-8,9-dihydropyrimido[1,2-g]purin-5(1H,4H,7H)-one], the inhibition constant Ki in assay [1] is greater than 250 nM.
Still for that read-out and setting: with `CCCn1c2nc(C34CCC(O)(CC3)CC4)nc-2c2n(c1=O)C[C@H](CC)N2` [(S)-8-ethyl-2-(4-hydroxybicyclo[2.2.2]octan-1-yl)-4-propyl-7,8-dihydro-1H-imidazo[1,2-g]purin-5(4H)-one] the figure was greater than 100 nM.
`CCCn1c2nc(C34CCC(O)(CC3)CC4)nc-2c2n(c1=O)C[C@@H](CC)N2` [(R)-8-ethyl-2-(4-hydroxybicyclo[2.2.2]octan-1-yl)-4-propyl-7,8-dihydro-1H-imidazo[1,2-g]purin-5(4H)-one] showed a Ki in assay [3] greater than 10000 nM.
Same read-out and setting: with `CCCn1c2nc(C34CCC(CCC(=O)O)(CC3)CC4)nc-2c2n(c1=O)C[C@@H](C(C)C)N2` [(R)-3-(4-(8-isopropyl-5-oxo-4-propyl-4,5,7,8-tetrahydro-1H-imidazo[1,2-g]purin-2-yl)bicyclo[2.2.2]octan-1-yl)propanoic acid] the figure was greater than 10000 nM.
